E-selectin induc = induces E-selectin expression in human endothelial cells. actives 0.37% (n = 260,000). HUVEC E-selectin immunofluorescence imaging; normalized: neutral wells 0, TNF-alpha wells 100. activation, % at 7.58 µM. P16581. AID 686992;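 active = mean E-selectin-positive cell signal at least 10% of the positive control, reached in at least 60% of replicates, without over 20% cell loss; inconclusive = no rule given, readout overlaps actives, possibly toxicity-flagged; inactive = the rest, including those meeting only one limit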
Target sequence (P16581 whole entry, looked up): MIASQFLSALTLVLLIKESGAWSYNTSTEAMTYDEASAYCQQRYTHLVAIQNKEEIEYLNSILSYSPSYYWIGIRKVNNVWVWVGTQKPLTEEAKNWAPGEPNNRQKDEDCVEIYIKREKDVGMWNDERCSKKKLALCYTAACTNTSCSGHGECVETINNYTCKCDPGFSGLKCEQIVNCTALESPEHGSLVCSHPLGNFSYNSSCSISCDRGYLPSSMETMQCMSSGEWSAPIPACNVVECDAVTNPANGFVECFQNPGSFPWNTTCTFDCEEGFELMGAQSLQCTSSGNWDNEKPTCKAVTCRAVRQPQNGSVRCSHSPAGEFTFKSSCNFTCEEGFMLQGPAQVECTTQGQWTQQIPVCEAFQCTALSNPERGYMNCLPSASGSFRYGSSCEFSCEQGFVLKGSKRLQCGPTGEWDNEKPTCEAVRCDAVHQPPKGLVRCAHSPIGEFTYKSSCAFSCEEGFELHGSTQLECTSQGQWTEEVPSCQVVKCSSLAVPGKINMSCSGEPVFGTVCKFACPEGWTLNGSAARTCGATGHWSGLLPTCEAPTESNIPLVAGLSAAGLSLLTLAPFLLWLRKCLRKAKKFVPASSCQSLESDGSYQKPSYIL
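Read-out: % PE-positive cells | Test system: HUVEC | Doses: One compound dose added by pin transfer | Buffer or medium: EGM-2 over gelatin coat | Signal: Immunofluorescence imaging | Benchmarks: TNF-alpha, DMSO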
DENV2 CPE rescue = protects cells from dengue virus 2 cytopathic effect. DENV2-infected cells, cytopathic effect rescue, plate reader. CPE inhibition, % at 9.99 µM. actives 1.7% (n = 350,000); in the data active = CPE inhibition above about 20%, passing the limit was not always enough; inconclusive = no clear call, values can overlap the other calls; tested in BHK-21 cells;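 also: 0% = median of neutral control wells and 100% = median of positive control wells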
ERAP1 HTS inh = ERAP1 (human) enzyme inhibition; Q9NZ08; recombinant ERAP1, Leu-AMC fluorescence, 60 min; inhibition, % at 10.7 µM; actives 0.15% (n = 340,000);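 active = mean replicate inhibition of at least 30%, or all replicates individually reaching that 30% level; inactive = mean below 30% and not every replicate reaching it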;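 also: 0% = neutral control wells and 100% = L-leucinethiol positive control wells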
miR122 inh = miR-122 inhibition in Huh7 cells. activation (reporter increase), % at 12.5 µM. Huh7 miR-122 Renilla luciferase sensor, 48 h; neutral wells = 0, positive control = 100. actives 0.3% (n = 340,000);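 active = mean replicate activation score at least 90 and every replicate individually at or above 90; inconclusive = only one of the two criteria met; inactive = neither criterion met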;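 also: higher luciferase means less miR-122 activity so hits act as miR-122 inhibitors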
F508del corr = CFTR F508del correction in bronchial cells. activity (quench increase), % at 7.58 µM. CFBE cells, YFP halide quenching; stimulated with forskolin plus potentiator P3; % fluorescence drop versus neutral controls. actives 0.36% (n = 350,000);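 active = mean added fluorescence quench of at least 8% versus neutral control, with both replicates also reaching 8%; inconclusive = only one of the mean or replicate conditions met; inactive = mean below 8% and not both replicates reaching 8%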;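 also: cells transiently co-express mutant CFTR-F508del with the halide-sensitive YFP; corrector assay measuring rescue of mutant channel to the surface after 24 h compound exposure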
INS-1E GSIS act = primary screen for activators of insulin secretion dependent on glucose, INS-1E cells, GLuc reporter luminescence | actives 0.61% (n = 370,000) | activation, % at 16.6 µM | INS-1E GLuc reporter insulin secretion, 2-3 h;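 active = lowest replicate activation of at least 40%, so every replicate reaches that level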;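 also: 0% = median of neutral control wells and 100% = median of IBMX positive control wells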
* hit, by the source's call; u = inconclusive; x = not tested or not shown; + = active, no number; [ ] = remark or other dose. Sampled rows, rich in hits. Any-hit rate of the full collection: about 2.6%.

SMILES | E-selectin induc | DENV2 CPE rescue | ERAP1 HTS inh | miR122 inh | F508del corr | INS-1E GSIS act
C[C@@H]1CN([C@H](C)CO)C(=O)c2cccc(N(C)C)c2O[C@H]1CN(C)C(=O)Nc1ccccc1 | 0 | 11 | 1 | 124*[16.7 µM] | 0 | 5
C[C@@H]1CCCCO[C@H](CN(C)Cc2ccccc2)[C@@H](C)CN([C@H](C)CO)C(=O)c2cc(NC(=O)Nc3ccc(F)cc3)ccc2O1 | 0 | -5 | 2 | 1[16.7 µM] | -2 | -15
C[C@H]1CN([C@@H](C)CO)S(=O)(=O)c2ccc(C#CCN(C)C)cc2O[C@H]1CN(C)C(=O)CC1CC1 | 0 | 2 | 2 | -8[16.7 µM] | 3 | -3
O=C(C1=C[C@@H](c2ccc3c(c2)OCO3)C[C@@H](OCc2ccc(CO)cc2)O1)N1CCN(Cc2ccc3c(c2)OCO3)CC1 | x | -1 | 0 | x | 5 | x
CO[C@H]1CN(C)C(=O)c2ccc(NC(=O)C3CCOCC3)cc2OC[C@@H](C)N(Cc2cccnc2)C[C@H]1C | 1 | -2 | 3 | x | -1 | -9
O=C(Nc1ccc(C(F)(F)F)cc1)N1C[C@@H]2N[C@H](C1)C2c1ccc(-c2cccc(F)c2)cc1 (stereo partly specified) | 0 | u | -4 | x | -2 | 114*
CCCC#Cc1ccc2c(c1)[C@@H]1[C@@H](CCN1C(=O)CC1CC1)[C@@H](CO)N2C | 0 | 74* | 0 | -3[16.7 µM] | 0 | 7
CN(C)C(=O)N1CCN(C(=O)[C@H]2O[C@@H](n3ccc(N)nc3=O)[C@H](O)[C@@H]2O)CC1 | 0 | 70* | 2 | x | 0 | 14
C[C@H]1CN([C@@H](C)CO)C(=O)c2cccc(NS(=O)(=O)c3cn(C)cn3)c2O[C@@H]1CN(C)Cc1ccc(C(=O)Nc2ccccc2N)cc1 | x | 4 | 1 | x | -3 | 4
O=S(=O)(N[C@H]1CC[C@H](CCn2cc(-c3cccnc3)nn2)O[C@@H]1CO)c1ccccc1 | 3 | 29* | 0 | x | -3 | 6
O=C(O)c1ccc(-n2nnnc2SCc2ccccc2F)cc1 | 0 | 2 | 1 | x | 1 | 61*
COc1ccc(CN(C)C[C@H]2OCCCC[C@@H](C)Oc3ccc(NS(=O)(=O)c4c(C)noc4C)cc3C(=O)N([C@@H](C)CO)C[C@H]2C)cc1 | 0 | -1 | 2 | -11[16.7 µM] | 1 | -3
Cc1ccccc1OCC(=O)OCC(=O)NCc1ccccc1 | x | 0 | -1 | -2 | -1 | 28
Cc1csc(C2=C(O)CN(CCc3ccccc3)C2=N)n1 | x | x | x | -4 | x | 3
CCCNC(=O)Nc1ccc2c(c1)OC[C@@H](C)N(C(=O)C1CCCCC1)C[C@@H](C)[C@@H](OC)CN(C)C2=O | 0 | u | 0 | 7[16.7 µM] | -3 | -4
COc1ccc([C@H]2C[C@H](O)[C@@H](n3cc(COC(=O)c4ccccc4)nn3)CN2Cc2cccs2)cc1 | 0 | 15 | 2 | 31 | 2 | -16
Cc1ccc(S(=O)(=O)N(C)C[C@H]2Oc3ccc(NC(=O)Nc4c(C)noc4C)cc3C(=O)N([C@H](C)CO)C[C@@H]2C)cc1 | 0 | -5 | -6 | -3[16.7 µM] | 2 | 12
CC1(C)COC(c2ccc(F)c([N+](=O)[O-])c2)=N1 | x | 34* | 4 | x | x | -4
COc1ccccc1CNC(=O)CCNS(=O)(=O)c1ccc2[nH]c(=O)oc2c1 | x | -9 | 0 | 14 | -2 | 53*
C[C@@H]1CN([C@@H](C)CO)C(=O)c2cc(-c3ccccc3F)cnc2O[C@@H]1CN(C)C(=O)C1CCOCC1 | 0 | 60* | -1 | 3[16.7 µM] | 1 | 12
COc1ccc(NC(=O)Nc2ccc3c(c2)CC(=O)N([C@H](C)CO)C[C@@H](C)[C@@H](CN(C)S(=O)(=O)c2ccc(OC)cc2)O3)cc1 | 0 | 40* | 0 | -9[16.7 µM] | -1 | -17
C[C@@H]1CN([C@H](C)CO)C(=O)Cc2cc(NC(=O)Nc3ccc4c(c3)OCO4)ccc2O[C@H]1CN(C)Cc1ccc(Cl)c(Cl)c1 | 300* | -3 | 0 | -8[16.7 µM] | 5 | -5
CC(C)c1ccc(/C=N/N2CCN(c3ccccn3)CC2)cc1 | 0 | 47* | 1 | 0 | 0 | 12
COc1ccccc1NC(=O)N1CC(=O)N2[C@H](CO)[C@@H](c3ccc(C#CCC(C)C)cc3)[C@@H]2C1 | x | x | x | x | x | -2
Cc1ccccc1S(=O)(=O)N1CC[C@@H]2[C@@H](CO)Nc3ccc(-c4cccc(C#N)c4)cc3[C@@H]21 | 0 | 65* | x | 33[16.7 µM] | 0 | 8
SMILES | E-selectin induc | DENV2 CPE rescue | ERAP1 HTS inh | miR122 inh | F508del corr | INS-1E GSIS act
CCCNC(=O)N1[C@H](CO)[C@H](c2ccccc2-c2ccccc2)[C@@H]1C#N | 0 | 109* | 6 | x | -2 | 1
COc1ccc(S(=O)(=O)N(C)C[C@@H]2Oc3ccc(NC(=O)c4ccncc4)cc3C(=O)N([C@H](C)CO)C[C@H]2C)cc1 | 28* | 15 | -2 | -9[16.7 µM] | 1 | 2
C[C@H]1CN([C@@H](C)CO)C(=O)c2cc(-c3ccccc3F)cnc2O[C@@H]1CN(C)Cc1ccc(F)cc1 | 1 | 12 | -2 | 6[16.7 µM] | 0 | 4
CC1(C(=O)NCc2ccccc2)CN(S(C)(=O)=O)CC(=O)N1C1CC1 (stereo unspecified) | 0 | -8 | 0 | x | 0 | 65*
Cc1ccc(-c2ccc(C3[C@@H]4CN(C(=O)Nc5ccc(C(F)(F)F)cc5)C[C@H]3N4)cc2)cc1 (stereo partly specified) | 0 | 4 | -6 | x | -6 | +
Cc1noc(C)c1NC(=O)Nc1cccc2c1O[C@@H](CN(C)S(=O)(=O)c1cn(C)cn1)[C@@H](C)CN([C@@H](C)CO)C2=O | 0 | 27* | 2 | 1[16.7 µM] | 2 | 12
CS(=O)(=O)N(Cc1ccc(C(=O)NN=C2CCCCCC2)cc1)c1ccccc1 | 1 | 110* | 5 | -6 | 0 | 6
COc1ccc2c3c(n(C)c2c1)[C@@H](CO)N(C(=O)Nc1ccc(F)cc1)CC31CN(C(=O)c2cccnc2)C1 | 0 | -6 | -1 | x | -2 | -16
CCN(C(=O)COC(=O)c1cccc2ccccc12)c1c(N)n(Cc2ccccc2)c(=O)[nH]c1=O | -1 | 7 | 1 | x | 18* | -24
CN1CCN(C(=O)[C@@H]2[C@@H](CO)[C@@H]3Cn4c(ccc(-c5cncnc5)c4=O)[C@@H]3N2CC2CC2)CC1 | 0 | -3 | 2 | x | x | -1
Cc1noc(C)c1NC(=O)Nc1ccc2c(c1)CC(=O)N([C@@H](C)CO)C[C@@H](C)[C@H](CN(C)Cc1ccc(Cl)c(Cl)c1)O2 | -2 | 3 | 1 | -3[16.7 µM] | -2 | -14
CCOc1ccc(CC2NCCc3cc(OCC)c(OCC)cc32)cc1OCC (stereo unspecified) | 0 | 2 | -4 | 0 | 1 | -51
Cc1cc(C)n2c(NC3CCCC3)c(-c3cccnc3)nc2n1 | 0 | 22* | -4 | x | 3 | 7
CC(C)(C)[C@@H]1C=C(C(=O)N2CCOCC2)O[C@H](OCc2ccc(CO)cc2)C1 | 2 | -1 | 1 | -4 | 0 | 30
C[C@@H](NC(=O)C[C@H]1C=C[C@@H](NC(=O)C2CCC2)[C@H](CO)O1)c1ccccc1 | 0 | -5 | 4 | x | 2 | 18
C[C@@H]1CN([C@@H](C)CO)C(=O)c2cc(NC(=O)Cc3cn(C)c4ccccc34)ccc2O[C@@H]1CN(C)Cc1ccc(Cl)c(Cl)c1 | -8 | -3 | -1 | -3[16.7 µM] | 4 | -5
COc1ccc(CCN(C)c2ncnc3sccc23)cc1OC | x | 9 | -1 | x | 1 | 20
